# Measured values of several laboratories.
# Each line is one published result; the experiments were not run side by side.
# Target: Serine/threonine-protein kinase 26 (STK26, Homo sapiens, UniProt Q9P289)
SMILES,test,setting,endpoint,result
COc1cc(Cl)c(C(=O)N[C@@H](CN[C@H]2CC[C@@H](N)CC2)Cc2ccc(C#N)cc2)cc1-c1ccc(CN[C@H](C)c2ccc(C)cc2)o1,"enzyme activity, inhibitor",1 µM,remaining activity,94%
N[C@H]1CCN(c2nccc(-c3cnn4ncccc34)n2)C1,cell-free assay,1 µM,remaining signal,71%
CCC(=O)N[C@H]1CC[C@@H](C(=O)N(C)c2ccc(-c3nc4ccccc4o3)cc2)C1,"cell-free assay, competition with immobilised ligand",1 µM,remaining binding,76%
O=C(Nc1cnn(-c2csc(C(=O)NC3COC3)c2)c1)Nc1ccccc1Cl,"enzyme activity, inhibitor",5 µM,remaining activity,98.3%
O=C(NS(=O)(=O)c1ccc(NCC2CCOCC2)c([N+](=O)[O-])c1)c1ccc(N2CCN(Cc3ccc(C(F)(F)F)cc3-c3ccc(Cl)cc3)CC2)cc1Oc1cnc2[nH]ccc2c1,"cell-free assay, competition with immobilised ligand",1 µM,remaining binding,72%
Cn1c2c(c3ccc(Cl)c(Cl)c31)C(C#N)C1(CCNCC1)NC2=O (racemic),"thermal stability, DSF",10 µM,ΔTm,-0.5 °C
CN(c1nccc(-c2cnn3ncccc23)n1)C1CC1,cell-free assay,1 µM,remaining signal,100%
c1ccc(CNc2nc(N3CCOc4ccccc43)nc3c2CCCC3)cc1,"target engagement in cells, inhibitor, chemoproteomics",20 mM,inhibition,38.2%
CC(C)(C)C(=O)c1sc(NC2CCCCC2)nc1N,"enzyme activity, inhibitor",10 µM,remaining activity,90%
Cc1ccc(NC(=O)c2ccc(C)c(C(F)(F)F)c2)cc1C#Cc1nn(C2CCC(O)CC2)c2ncnc(N)c12 (stereo not shown),cell-free assay,10 µM,remaining signal,73%
Cn1c2c(Cl)c(Cl)ccc2c2cc[nH]c(=O)c21,"thermal stability, DSF",10 µM,ΔTm,1.5 °C
CCCCNc1ncc2c(-c3ccc(F)cc3)nn(C[C@H]3CC[C@H](N)CC3)c2n1,"target engagement in cells, inhibitor, chemoproteomics",20 mM,inhibition,1.8%
CN(C)c1nccc(-c2cnn3ncccc23)n1,cell-free assay,1 µM,remaining signal,100%
CC(=O)N1CCC(c2ccc(C(=O)NC(=N)N)cc2C(F)(F)F)CC1,"cell-free assay, competition with immobilised ligand",1 µM,remaining binding,97%
COc1cc(-c2cc(-c3ccc(N4CCNCC4)cc3)cnc2C)cc(OC)c1OC,"enzyme activity, inhibitor",1 µM,inhibition,12%
O=C1Nc2ccc(Cl)cc2C1=Cc1cc(Cl)c(O)c(Cl)c1,cell-free assay,0.5 µM,remaining signal,101%
Cn1c2c(Cl)c(Cl)ccc2c2cc(N)[nH]c(=O)c21,"thermal stability, DSF",10 µM,ΔTm,1.5 °C
COc1cc2ncnc(Nc3ccc(Oc4ccccc4)c(C)c3C)c2cc1OC,"enzyme activity, inhibitor",1 µM,inhibition,21%
Cc1noc([C@H]2C[C@@H](c3ccc(C(F)(F)F)cc3)CN(C(=O)N3CCS(=O)(=O)C3)C2)n1,"cell-free assay, competition with immobilised ligand",1 µM,remaining binding,74%
N#CCCc1ccc2c(c1)-c1[nH]c3ccc([N+](=O)[O-])cc3c1CC(=O)N2,cell-free assay,0.5 µM,remaining signal,65.1%
FC(F)c1nc2ccccc2n1-c1nc(N2CCOCC2)nc(N2CCOCC2)n1,"enzyme activity, inhibitor",10 µM,remaining activity,88%
Cc1cc(NC(=O)c2cccc3cc(-c4cccc5[nH]nc(N)c45)ccc23)ccc1F,"enzyme activity, inhibitor",0.1 µM,activity vs control,107%
COc1cc(/C=C/C(=O)CC(=O)/C=C/c2ccc(O)c(OC)c2)ccc1O,"enzyme activity, inhibitor",1 µM,activity vs control,75%
F[C@@H]1CCN(c2nccc(-c3cnn4ncccc34)n2)C1,cell-free assay,1 µM,remaining signal,100%
COc1cc(-c2cc(-c3ccc(N4CCNCC4)cc3)cnc2N)cc(OC)c1OC,"enzyme activity, inhibitor",0.1 µM,inhibition,0%
N#CC1c2c([nH]c3c(Cl)c(Cl)ccc23)C(=O)NC12CCCCC2 (racemic),"thermal stability, DSF",10 µM,ΔTm,0.1 °C
Nc1ncnc2occ(-c3ccc(NC(=O)Nc4cc(C(F)(F)F)ccc4F)cc3)c12,"cell-free assay, inhibitor",20 µM,remaining signal,2.6%
c1cnn2ncc(-c3ccnc(N4CCC45COC5)n3)c2c1,cell-free assay,1 µM,remaining signal,64%
FC(F)(F)Oc1cccc(-c2cnc3ccc(-c4ccncc4)nn23)c1,"enzyme activity, inhibitor, radiometric",1 µM,activity vs control,96%
Nc1nc(Nc2ccccc2)sc1C(=O)c1c(F)cccc1F,"enzyme activity, inhibitor",10 µM,remaining activity,57%
CC(C)(C)c1nc2c(s1)c1nc(N)ncc1c1ccc(NS(=O)(=O)c3c(F)cccc3F)c(F)c12,"enzyme activity, inhibitor, radiometric",1 µM,remaining activity,98%
c1ccc(N2CCN(Cc3nc4ccccc4[nH]3)CC2)nc1,"binding, competition with immobilised ligand",1 µM,remaining binding,100%
COc1cc(Nc2cnc(C#N)c(O[C@H](C)CN(C)C)n2)ncc1-c1cnn(C)c1,"enzyme activity, inhibitor, radiometric",1 µM,remaining activity,83%
NS(=O)(=O)c1cc(NC(=O)Cc2ccccc2)ccc1Oc1cccc(Cl)c1,"cell-free assay, competition with immobilised ligand",1 µM,remaining binding,99%
CN(CCCC(F)(F)F)c1nccc(-c2cnn3ncccc23)n1,cell-free assay,1 µM,remaining signal,100%
Oc1cccc(-c2nc(N3CCOCC3)c3oc4ncccc4c3n2)c1,"enzyme activity, inhibitor",10 µM,remaining activity,114%
CN(C)C(=O)Cn1cc(-c2nc(C3(c4ccc(-c5cnc(N)nc5)cc4)CC3)no2)cn1,"cell-free assay, competition with immobilised ligand",1 µM,remaining binding,89%
O=C1NC(=O)c2cc(Nc3ccc(F)cc3)c(Nc3ccc(F)cc3)cc21,cell-free assay,0.5 µM,remaining signal,99%
Cc1nccc(COC(=O)N2C[C@@H]3[C@@H](CNC(=O)c4ccc5[nH]nnc5c4)[C@@H]3C2)n1,"cell-free assay, competition with immobilised ligand",1 µM,remaining binding,77%
CN(C)C1CCN(CC#Cc2nn(C3CCCC3)c3nc(NCc4ccccc4)ncc23)C1 (stereo not shown),"enzyme activity, inhibitor, FRET",1 µM,inhibition,20%
